# Assay results as given in ChEMBL document CHEMBL4396878, “Mechanisms of Specific versus Nonspecific Interactions of Aggregation-Prone Inhibitors and Attenuators” (J Med Chem, 2019).
# pKd: −log10 of the molar value. Calls of active or inactive are those of the source. The calls are words filed in the database; no cut-off is given here.
# How the values were obtained:
# [1] = Binding affinity to Triton-X 100 assessed as line broadening at 150 uM by 1H-NMR spectra analysis
# [2] = Binding affinity to Triton-X 100 assessed as change in chemical shift at 150 uM by 1H-NMR spectra analysis
# [3] = Binding affinity to Triton-X 100 assessed as peak intensity loss at 150 uM by 1H-NMR spectra analysis
# [4] = Binding affinity to Triton-X 100 assessed as change in chemical shift at 100 uM by 1H-NMR spectra analysis
# Albumin [5] = molecular target: T1, Albumin (Homo sapiens, UniProt P02768); test: Displacement of [13C]oleic acid from human serum albumin by CH-HSQC spectra analysis
# T1 sequence (P02768 whole entry): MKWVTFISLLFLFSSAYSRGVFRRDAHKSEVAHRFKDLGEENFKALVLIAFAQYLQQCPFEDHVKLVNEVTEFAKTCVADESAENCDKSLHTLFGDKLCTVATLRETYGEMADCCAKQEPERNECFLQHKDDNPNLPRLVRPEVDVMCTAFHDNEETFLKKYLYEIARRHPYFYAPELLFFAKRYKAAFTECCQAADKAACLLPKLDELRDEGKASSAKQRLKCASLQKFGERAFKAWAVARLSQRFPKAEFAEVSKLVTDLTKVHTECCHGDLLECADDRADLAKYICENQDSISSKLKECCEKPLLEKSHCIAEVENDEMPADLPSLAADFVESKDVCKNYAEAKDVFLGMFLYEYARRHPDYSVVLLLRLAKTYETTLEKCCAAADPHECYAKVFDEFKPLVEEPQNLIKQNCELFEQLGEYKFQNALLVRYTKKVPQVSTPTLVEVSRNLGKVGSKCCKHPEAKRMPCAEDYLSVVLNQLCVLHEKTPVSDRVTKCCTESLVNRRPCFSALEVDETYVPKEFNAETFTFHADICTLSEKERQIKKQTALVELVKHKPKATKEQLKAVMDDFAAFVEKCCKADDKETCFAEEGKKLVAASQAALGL
# Outline: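 Fatty-acid-free recombinant HSA at 250 μM in sodium phosphate buffer (20 mM NaPO4, pH 7.6, 50 mM NaCl, D2O), 37 °C for 30 min. 13C-oleic acid (100 mM stock in DMSO-d6, warmed to 50 °C for 10 min) added to 1.5 mM, then 2 h at 37 °C. CH-HSQC at 298 K; loss of site-specific cross-peaks A–H scored.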
# Albumin [6] = molecular target: T1, Albumin; test: Binding affinity to human serum albumin assessed as inhibition of compound aggregation at 500 uM by dynamic light scattering analysis
# Outline: (§1)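 Dynamic light scattering in NMR buffer, samples filtered through 0.22 μm and centrifuged 5 min at 13 500 rpm before measurement. Autocorrelation accumulated 150 s at a 173° scattering angle, in replicates of 3–5, with water viscosity used in analysis; intensity or volume size distributions reported.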
# [7] = Aggregation property of the compound assessed as change in chemical shift by 1H-NMR analysis; type: physicochemical
# Outline: (§2)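 Line widths, chemical shifts and peak intensities tracked; CAC taken as the concentration where intensities deviate from linear dependence, or, for line width, the minimal concentration that increases peak width.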
# [8] = Aggregation property of the compound in NMR buffer assessed as diameter of aggregate at 500 uM by dynamic light scattering analysis; type: physicochemical; outline: as §1
# [9] = Aggregation property of the compound assessed as change in peak intensity by measuring concentration at which peak intensities deviated from the linear correlation by 1H-NMR analysis; type: physicochemical; outline: as §2
# Albumin [10] = molecular target: T1, Albumin; test: Displacement of dansylated arginine from human serum albumin at <150 uM by fluorescence assay
# Outline: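 Competition of ligand against 100 μM dansyl-arginine (Sudlow site 1, 1:1 stoichiometry) bound to 2.5 μM HSA. Excitation 370 nm, emission 460 nm. Apparent Kd fitted by Wang's method using least squares, assuming no other ligand sites on HSA, so treated as a maximum apparent value.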
# [11] = molecular target: T2, Rap guanine nucleotide exchange factor 3 (Homo sapiens, UniProt O95398); test: Binding affinity to human EPAC1 cAMP binding domain (149 to 318 residues) by [15N-1H]HSQC spectroscopic analysis
# T2 sequence (O95398 whole entry): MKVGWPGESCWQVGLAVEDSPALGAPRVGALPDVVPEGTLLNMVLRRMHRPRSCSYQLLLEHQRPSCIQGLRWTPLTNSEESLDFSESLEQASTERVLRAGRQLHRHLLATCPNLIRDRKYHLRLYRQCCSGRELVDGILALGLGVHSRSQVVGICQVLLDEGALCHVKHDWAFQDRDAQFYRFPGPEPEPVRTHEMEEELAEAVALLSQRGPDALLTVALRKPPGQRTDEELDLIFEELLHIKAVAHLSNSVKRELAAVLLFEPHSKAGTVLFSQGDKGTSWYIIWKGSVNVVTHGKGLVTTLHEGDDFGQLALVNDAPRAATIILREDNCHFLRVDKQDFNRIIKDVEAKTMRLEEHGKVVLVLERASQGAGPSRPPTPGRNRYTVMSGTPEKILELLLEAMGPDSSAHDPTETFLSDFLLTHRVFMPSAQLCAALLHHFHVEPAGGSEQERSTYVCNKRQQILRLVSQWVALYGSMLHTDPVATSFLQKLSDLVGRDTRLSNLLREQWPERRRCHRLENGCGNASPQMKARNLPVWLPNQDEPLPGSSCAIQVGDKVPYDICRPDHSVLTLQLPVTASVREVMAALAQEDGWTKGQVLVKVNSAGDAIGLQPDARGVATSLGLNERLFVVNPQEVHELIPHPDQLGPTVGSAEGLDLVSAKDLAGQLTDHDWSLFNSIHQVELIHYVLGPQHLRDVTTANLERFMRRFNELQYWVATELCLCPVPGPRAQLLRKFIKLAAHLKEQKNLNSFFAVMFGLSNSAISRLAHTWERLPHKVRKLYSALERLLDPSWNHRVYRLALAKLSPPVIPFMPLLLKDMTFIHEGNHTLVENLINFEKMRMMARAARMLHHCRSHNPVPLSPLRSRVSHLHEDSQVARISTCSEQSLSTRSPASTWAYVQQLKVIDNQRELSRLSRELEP
# [12] = Aggregation property of the compound assessed as change in saturation transfer at 100 uM irradiated at 8.61 ppm by STD NMR spectra analysis; type: physicochemical
# Outline: (§3)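 STD NMR, saturation by a train of 40 Gaussian pulses of 50 ms each; selective on-resonance irradiation at the stated ppm (TX at 7.48 ppm), off-resonance at 30 ppm, interleaved and subtracted by phase cycling. 32K points, 16 ppm width centred at 4.7 ppm, 256 scans, 16 dummy scans, 0.1 s recycle delay (~15 min); 3 Hz exponential line broadening.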
# [13] = molecular target: T2, Rap guanine nucleotide exchange factor 3; test: Binding affinity to human EPAC1 cAMP binding domain (149 to 318 residues) in presence of human serum albumin by [15N-1H]HSQC spectroscopic analysis; conditions: read-out: Kd(app)
# Outline: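 100 μM human EPAC1 CBD (149–318) in NMR buffer (Tris pH 7.6) was titrated with inhibitor in the presence of globulin- and fatty-acid-free human serum albumin at stated stoichiometric ratios. Chemical shift differences and peak intensities normalised to ligand-free sample (I/I0, averaged over residues) were tracked. Errors came from propagated signal-to-noise.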
# Albumin [14] = molecular target: T1, Albumin; test: Displacement of dansylated phenylalanine from human serum albumin at <150 uM by fluorescence assay
# Outline: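 Competition of ligand against 100 μM dansyl-phenylalanine (binds Sudlow sites 1 and 2) bound to 2.5 μM HSA. Excitation 370 nm, emission 480 nm. Fractional saturation modelled with two sites, free HSA assumed negligible; least-squares fit with no further ESI sites, giving maximum apparent dissociation constants.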
# [15] = Aggregation property of the compound assessed as shift in peak width by 1H-NMR analysis; type: physicochemical; outline: as §2
# Albumin [16] = molecular target: T1, Albumin; test: Binding affinity to human serum albumin assessed as line broadening at 200 uM by 1D 1H NMR analysis
# Albumin [17] = molecular target: T1, Albumin; test: Displacement of ANS from human serum albumin at <150 uM by fluorescence assay
# Outline: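 Fluorescence competition: 2.5 μM HSA with 5 or 100 μM ANS, ligand added over a concentration range. Excitation 360 nm; emission read at 460 and 480 nm to check for blue shift. Signal normalized between ANS alone (minimum) and HSA:ANS (maximum).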
# [18] = Aggregation property of the compound in NMR buffer assessed as aggregate size at 500 uM by dynamic light scattering analysis; type: physicochemical; outline: as §1
# [19] = Aggregation property of the compound in NMR buffer at 50 to 250 uM by surface plasmon resonance analysis; type: physicochemical
# Outline: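 SPR on a nonfunctionalized gold nanoparticle sensor; samples in NMR buffer with DMSO at 1.25%, injected at 33 μL/min alongside matched DMSO controls (with HSA where present, 25 μM), in duplicate. Surface regenerated only after HSA-containing injections.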
# [20] = Aggregation property of the compound in NMR buffer assessed as amorphous morphology at 200 uM by uranyl acetate staining-based transmission electron microscopic analysis; type: physicochemical
# [21] = Binding affinity to Triton-X 100 assessed as intra-molecular saturation transfer at 500 uM at 8.61 ppm by STD spectra analysis; outline: as §3
# [22] = Binding affinity to Triton-X 100 at 500 uM measured after 14 hrs by NOESY spectra analysis
# Outline: (§4)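 2D NOESY and ROESY of 100 μM ESI with 0.025% Triton X-100 or 500 μM ESI with 0.05% Triton X-100; 2K × 512 complex points, 12 ppm spectral width centred at 4.7 ppm, intra- and intermolecular cross-peaks mapped.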
# [23] = Binding affinity to Triton-X 100 assessed as intra-molecular cross relaxation at 500 uM by NOESY spectra analysis; outline: as §4
# [24] = Binding affinity to Triton-X 100 assessed as inter-molecular cross relaxation at 500 uM by NOESY spectra analysis; outline: as §4
# [25] = Binding affinity to Triton-X 100 assessed as peak size of aggregate at 1:2 ratio of Triton-X 100 to compound by dynamic light scattering analysis; outline: as §1
# [26] = Binding affinity to Triton-X 100 assessed as compound-complex formation at 500 uM by NOESY spectra analysis; outline: as §4
# [27] = Binding affinity to Triton-X 100 assessed as inter-molecular saturation transfer at 500 uM at 8.61 ppm by STD spectra analysis; outline: as §3
# [28] = Binding affinity to Triton-X 100 assessed as peak size of aggregate at 1:1 ratio of Triton-X 100 to compound by dynamic light scattering analysis; outline: as §1
# [29] = Binding affinity to Triton-X 100 assessed as line broadening at 150 uM by 1H-NMR analysis
smiles,measurement,setting,value
O=S(=O)(O)c1cccc2cccc(Nc3ccccc3)c12,Activity,[1],Active
same,Activity,[2],Active
Clc1ccccc1C(c1ccccc1)(c1ccccc1)n1ccnc1,Activity,[1],Active
same,Activity,[2],Active
same,Activity,[3],Active
C[C@@H]1CCc2c(cc(Br)c(F)c2Br)N1C=O (stereo in doubt; cis),Activity,[4],< 0.34 ppm
C[C@@H]1CCc2c(cc(Br)c(F)c2Br)N1C=O [listing 1 of 2 here],Activity,Albumin [5],Active
same,inhibition (INH),Albumin [6],Active
same,Activity,[7],Not Active
same,Activity,[8],250 nm
same,Activity,[9],150 µM
same,Activity,Albumin [10],Not Active
same,pKd,[11],3.74 to 3.91
same,Activity,[12],Not Active
same,pKd,[13],2.70 to 3.12
same,Activity,Albumin [14],Not Active
same,Activity,[15],Not Active
same,Activity,Albumin [16],Active
same,Activity,Albumin [17],Not Active
same,Activity,[18],90 to 600 nm
same,Activity,[19],Not Active
same,Activity,[20],Active
C[C@@H]1CCc2c(cc(Br)c(F)c2Br)N1C=O (stereo in doubt; trans),Activity,[4],0.02 ppm
COC(=O)C1=C(C)NC(C)=C(C(=O)OCCN(C)Cc2ccccc2)C1c1cccc([N+](=O)[O-])c1 (stereo not given),Activity,[1],Active
same,Activity,[2],Active
same,Activity,[3],Active
C[C@@H]1CCc2c(cc(Br)c(F)c2Br)N1C=O [listing 2 of 2 here],Activity,[21],Active
same,Activity,[22],inactive
same,Activity,[23],Active
same,Activity,[24],Active
same,Activity,[25],70 nm
same,Activity,[26],Active
same,Activity,[27],Active
same,Activity,[28],10 nm
Nc1nnc(-c2cccc(Cl)c2Cl)c(N)n1,Activity,[1],inactive
same,Activity,[2],inactive
O=C(O)c1cc(-c2ccc(F)cc2F)ccc1O,Activity,[1],Active
same,Activity,[2],Active
Clc1ccc(COC(Cn2ccnc2)c2ccc(Cl)cc2Cl)c(Cl)c1 (stereo not given),Activity,[1],Active
same,Activity,[29],Active
same,Activity,[2],Active
same,Activity,[3],Active
O=C(OCc1ccccc1)c1ccccc1,Activity,[1],Active
same,Activity,[2],Active
same,Activity,[3],Active
